Measured values from paper PMC5198968 (Cancer Science, 2016).

How the values were obtained:
[1] = Pharmacokinetics in plasma and urine; format: in vivo, human; conditions: for half-life: human, plasma, oral, t ½,ss, gMean (gCV%)
Summary of the method: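 Oral dosing twice daily, at 100, 150 or 200 mg depending on group. Blood was drawn predose and 1, 2, 3, 4, 6, 8, 10 and 24 h postdose on cycle 1 day 15, plus predose and 2 h postdose on cycle 2 days 1 and 15. Urine was collected over 24 h on cycle 1 day 15 and stored at −20°C or below. Analysis was by LC-MS/MS, with non-compartmental parameters, in treated patients with an evaluable PK end-point.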

[2] = tested on: Japanese patients with advanced hepatocellular carcinoma; experiment: Efficacy: tumor response; format: in vivo, human
[3] = dose-normalized AUC at steady state

COC(=O)c1ccc2c(c1)NC(=O)/C2=C(\Nc1ccc(N(C)C(=O)CN2CCN(C)CC2)cc1)c1ccccc1 [nintedanib]
Time at which plasma concentrations reached their maximum ([1]; after multiple oral dose administration at steady state): 3 to 4 h
Correlation between nintedanib exposure (AUCτ,ss,norm) and AST or ALT levels ([1]; days 1–22 of cycle 1): no clear correlation
Increase in AUCτ,ss,norm, Child–Pugh score 7 versus score 5 or 6 [1, 3]: 37%
Increase in AUCτ,ss,norm, group II versus group I [1, 3]: 26%
half-life ([1]; 100 mg, Group II (moderate liver impairment), 100 mg b.i.d., n = 2, steady state): 41.6 h
half-life ([1]; 150 mg, Group I (mild liver impairment), 150 mg b.i.d., n = 3, steady state): 23.6 h
half-life ([1]; 150 mg, Group II (moderate liver impairment), 150 mg b.i.d., n = 3, steady state): 14.6 h
half-life ([1]; 200 mg, Group I (mild liver impairment), 200 mg b.i.d., n = 9, steady state): 16.6 h
half-life ([1]; 200 mg, Group II (moderate liver impairment), 200 mg b.i.d. (n = 7), steady state): 17.7 h
Administered dose recovered in the urine ([1]; over 24 hours after dosing at steady state): 0.49–0.66%
AUCτ,ss of individual patients with high exposure ([1]; two patients in group I, 200 mg b.i.d. cohort): 5700 ng·h/mL
Objective tumor response (RECIST 1.0, investigator assessment) ([2]; both groups): no complete or partial responses
Stable disease ([2]; group I (12 patients; 10 treated at the MTD)): 75.0%
Patients with response by AFP (decline from baseline of >20% in AFP levels) ([2]; group I, nine patients (56.3%) evaluable): three
Patients who had progressed at the time of analysis ([2]; group I, of 16 patients): 15 patients
Median time to progression (TTP) ([2]; group I, overall, 95% CI 1.05–5.52): 2.8 months
Median time to progression (TTP) ([2]; group I, prior sorafenib treatment, 95% CI 1.05–5.68): 2.8 months
Median time to progression (TTP) ([2]; group I, treated at the MTD of 200 mg b.i.d., 95% CI 1.05–5.52): 2.8 months
Patients who had progressed at the time of analysis ([2]; group II, all patients): 14 patients
Patients with response by AFP ([2]; group II, nine patients (64.3%) evaluable): three
Median time to progression (TTP) ([2]; group II, overall, 95% CI 0.95–6.70): 3.2 months
Median time to progression (TTP) ([2]; group II, prior sorafenib treatment, 95% CI 0.95–6.70): 2.8 months
Median time to progression (TTP) ([2]; group II, treated at the MTD of 200 mg b.i.d., 95% CI 0.95–5.62): 2.8 months
Computed tomography finding in metastatic lymph node lesions ([2]; one patient of group I, after 1 month of nintedanib treatment): tumor necrosis
Stable disease ([2]; patients in each group): > 75%
